Bioassay records as filed in PubChem.
In the library only some 2.9% were active in any assay of this set; here they are far more common.
C2C12 statin: suppressors of simvastatin-induced myotoxicity in C2C12 myotubes; ATP luminescence, 48 h; scaled: DMSO 0, geranylgeraniol control 100; rescue of ATP level, % at 7.49 µM; 330,000 compounds, 0.78% hits; AID 602340;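 active means mean ATP rescue above about 67%, or every replicate alone reaching that limit, limit read from the data, passing the limit was not always enough; inconclusive means no clear call, values can overlap the other calls; inactive means mean under the limit and some replicate under it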;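 further: myotubes were challenged with 10 µM simvastatin during compound exposure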
SIRT5 block: sirtuin-5 (human) deacylase inhibition; 330,000 compounds, 1.1% hits; inhibition, % at 15 µM; Purified SirT5, succinyl-peptide AMC, trypsin-coupled fluorescence; in the data active means inhibition above about 15%; inconclusive means no clear call, values can overlap the other calls
Target sequence (Q9NXA8 whole entry, looked up): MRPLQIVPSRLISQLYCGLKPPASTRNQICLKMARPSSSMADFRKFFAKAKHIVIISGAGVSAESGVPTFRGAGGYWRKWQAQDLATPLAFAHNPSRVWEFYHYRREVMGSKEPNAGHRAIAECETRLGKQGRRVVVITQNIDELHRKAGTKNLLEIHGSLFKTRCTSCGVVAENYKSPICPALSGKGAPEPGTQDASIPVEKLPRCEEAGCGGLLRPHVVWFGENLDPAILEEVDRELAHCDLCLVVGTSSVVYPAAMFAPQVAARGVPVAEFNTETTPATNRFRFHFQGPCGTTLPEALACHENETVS
PGC1a acetyl inh: lowers PGC1a acetylation signal in U2OS cells. AlphaScreen anti-acetyl-lysine; with virally co-expressed GCN5 acetyltransferase. inhibition, % at 15.6 µM. 350,000 compounds, 0.17% hits. AID 651687;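 active means every replicate shows inhibition of at least 40%; inconclusive means mean inhibition at least 40% but some replicate below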
DENV2 CPE: inhibitors of DENV2 cytopathic effect; DENV2-infected cells, cytopathic effect rescue, plate reader; CPE inhibition, % at 9.99 µM; 350,000 compounds, 1.7% hits; in the data active means CPE inhibition above about 20%, passing the limit was not always enough; inconclusive means no clear call, values can overlap the other calls; tested in BHK-21 cells
S100A4 inh HTS: blocks human S100A4 binding to myosin IIA peptide; AID 652163; 360,000 compounds, 0.14% hits; inhibition, % at 10.7 µM; S100A4/TAMRA-MyoIIA peptide fluorescence polarization; P26447;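 active means mean inhibition of at least 70% across replicates, with every replicate also reaching that level; inconclusive means mean inhibition reaches 70% but some replicates fall short; inactive means mean inhibition below 70%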
Target sequence (P26447 whole entry, looked up): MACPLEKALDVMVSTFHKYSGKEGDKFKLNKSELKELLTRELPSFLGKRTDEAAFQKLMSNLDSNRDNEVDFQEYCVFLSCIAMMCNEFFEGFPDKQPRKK
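System – human S100A4 monomer protein, biochemical binding assay · Buffer or medium – Calcium-containing HEPES buffer, pH 7.2 · Timing – 5 min between mix addition and reading · Also added – TAMRA-labelled myosin IIA heavy-chain peptide probe, 5 nM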
A number is an active result; ! = repeats disagree.

`CCc1nc2ccccc2c(=O)n1-c1ccc2ccccc2c1` gave C2C12 statin 123 and PGC1a acetyl inh inactive.
For CCOc1ccc(N2C(=O)NC(=O)/C(=C\c3cc(OC)c(OC)cc3[N+](=O)[O-])C2=O)cc1 the results were S100A4 inh HTS inactive.
`O=C1CC[C@@]2(O)[C@H]3Cc4ccc(O)c5c4[C@@]2(CCN3CC2CC2)C1O5` (stereo not given in full) gave DENV2 CPE 28! and S100A4 inh HTS inactive.
O=C(Cc1ccccc1)N1CC2(C1)[C@@H](c1ccccc1)[C@@H](CO)N2Cc1cccc(F)c1 was read as SIRT5 block inactive, PGC1a acetyl inh inactive, DENV2 CPE inactive and S100A4 inh HTS inactive.
`O=C1NC(=S)N(c2ccccc2)C(=O)/C1=C/c1ccco1` gave C2C12 statin inactive, SIRT5 block 38, PGC1a acetyl inh inactive, DENV2 CPE inactive and S100A4 inh HTS inactive.
For C[C@H]1CCCC(=O)CCC/C=C/c2cc(O)cc(O)c2C(=O)O1 the results were C2C12 statin inactive, SIRT5 block inactive, DENV2 CPE inconclusive and S100A4 inh HTS inactive.
`COc1ccccc1N1C(=O)NC(=O)/C(=C\c2cnn(-c3ccccc3)c2)C1=O` gave C2C12 statin inactive, SIRT5 block inactive, PGC1a acetyl inh inactive and S100A4 inh HTS inactive.
Screening CN(C)c1ccc([P+](=O)c2ccc(N(C)C)cc2)cc1 returned SIRT5 block inactive, PGC1a acetyl inh inactive, DENV2 CPE inactive and S100A4 inh HTS inactive.
COc1ccc(N2C(=O)NC(=O)/C(=C\c3ccc([N+](=O)[O-])s3)C2=O)cc1 was read as SIRT5 block 20, PGC1a acetyl inh inactive, DENV2 CPE inactive and S100A4 inh HTS inactive.
`CC(=O)OC(C)(C)/C=C/C(=O)C(C)(O)C1C(O)CC2(C)C3CC=C4C(CC(O)C(=O)C4(C)C)C3(C)C(=O)CC12C` (stereo not given) gave SIRT5 block inactive, PGC1a acetyl inh 70, DENV2 CPE inactive and S100A4 inh HTS inactive.
Screening COc1ccc(C#Cc2ccc([C@@H]3[C@H]4CN(C(=O)Cc5cccnc5)CCCCN4[C@H]3CO)cc2)cc1 returned SIRT5 block inactive, PGC1a acetyl inh inactive, DENV2 CPE inactive and S100A4 inh HTS inactive.
For COc1cccc(N2C(=O)NC(=O)/C(=C/c3ccc([N+](=O)[O-])s3)C2=O)c1 the results were SIRT5 block 15, PGC1a acetyl inh inactive, DENV2 CPE inactive and S100A4 inh HTS inactive.
For COc1ccc(N2C(=O)NC(=O)/C(=C/c3ccc([N+](=O)[O-])s3)C2=O)cc1 the results were SIRT5 block 16, PGC1a acetyl inh inactive, DENV2 CPE inactive and S100A4 inh HTS inactive.
Screening CCOc1cccc(N2C(=O)/C(=C/c3ccco3)C(=O)NC2=S)c1 returned C2C12 statin inactive, SIRT5 block 36, PGC1a acetyl inh inactive, DENV2 CPE inactive and S100A4 inh HTS inactive.
`C[C@H]1CCC/C=C/[C@@H]2C[C@H](O)C[C@H]2[C@H](O)/C=C/C(=O)O1` gave C2C12 statin inactive, SIRT5 block inactive, PGC1a acetyl inh 69, DENV2 CPE inactive and S100A4 inh HTS inactive.
`COc1cccc(N2C(=O)/C(=C/c3ccc(C)o3)C(=O)NC2=S)c1` gave C2C12 statin inactive, SIRT5 block inactive, DENV2 CPE inactive and S100A4 inh HTS inactive.
For CCCCC1(CCO)C(=O)NC(=S)NC1=O the results were C2C12 statin inactive, SIRT5 block inactive, PGC1a acetyl inh inactive, DENV2 CPE inactive and S100A4 inh HTS inactive.
For CC=Cc1ccc2n(c1=O)C[C@H]1[C@H](CO)[C@@H](C(=O)OC)[C@@H]2N1CC1CCCC1 (mixture of isomers) the results were SIRT5 block inactive, PGC1a acetyl inh inactive, DENV2 CPE inconclusive and S100A4 inh HTS inactive.
For COC(=O)[C@H]1[C@H](CO)[C@H]2Cn3c(cccc3=O)[C@@H]1N2C(=O)C1CC1 the results were C2C12 statin inactive, SIRT5 block inactive, DENV2 CPE inactive and S100A4 inh HTS inactive.
Screening CC(=O)OC(C)(C)/C=C/C(=O)[C@](C)(O)[C@H]1[C@H](O)C[C@@]2(C)[C@@H]3CC=C4[C@H](C[C@H](O)C(=O)C4(C)C)[C@]3(C)C(=O)C[C@]12C returned C2C12 statin inactive and PGC1a acetyl inh 88.
`CCc1ccc2nc(N3CCC(C(=O)N4CCC5(CC4)OCCO5)CC3)sc2c1` gave SIRT5 block 30, PGC1a acetyl inh inactive, DENV2 CPE inactive and S100A4 inh HTS inactive.
`COc1ccccc1N1C(=O)NC(=O)/C(=C/c2ccc([N+](=O)[O-])s2)C1=O` gave SIRT5 block 18, DENV2 CPE inactive and S100A4 inh HTS inactive.
`CN(C)c1cc[n+](CC(O)C[n+]2ccc(N(C)C)cc2)cc1` gave C2C12 statin inactive, DENV2 CPE 25 and S100A4 inh HTS inactive.
For N#Cc1cccc(-c2ccc([C@H]3[C@H](CO)N4CCCCN(C(=O)Cc5ccccc5)C[C@@H]34)cc2)c1 the results were SIRT5 block inactive, PGC1a acetyl inh inactive, DENV2 CPE inactive and S100A4 inh HTS inactive.
`COC(=O)[C@H]1[C@H](CO)[C@H]2Cn3c(cccc3=O)[C@@H]1N2C(=O)C1CCCC1` gave C2C12 statin inactive, SIRT5 block inactive, DENV2 CPE inactive and S100A4 inh HTS inactive.
Screening COc1ccc(OC(=O)N(C)C[C@H]2OCc3ccccc3-c3c(n(C)c4ccccc34)C(=O)N([C@@H](C)CO)C[C@@H]2C)cc1 returned SIRT5 block inactive, PGC1a acetyl inh inactive, DENV2 CPE inactive and S100A4 inh HTS inactive.
For CCCCC1(CN2CCCC2=O)C(=O)NC(=O)NC1=O the results were C2C12 statin 106 and PGC1a acetyl inh inactive.
`COc1ccc(C(O)(c2cncnc2)C2CC2)cc1` (stereo not given) gave SIRT5 block inactive, PGC1a acetyl inh inactive, DENV2 CPE inactive and S100A4 inh HTS inactive.
Screening O=C(O)[C@H]1[C@H](CO)[C@H]2Cn3c(ccc(-c4cncnc4)c3=O)[C@@H]1N2C(=O)NC1CCCC1 returned C2C12 statin inactive, SIRT5 block inactive, DENV2 CPE inactive and S100A4 inh HTS inactive.
`COc1ccccc1/C=C1\C(=O)NC(=S)N(c2ccccc2)C1=O` gave C2C12 statin inactive, SIRT5 block inactive, PGC1a acetyl inh inactive, DENV2 CPE inactive and S100A4 inh HTS inactive.
For COC(=O)[C@@H]1[C@@H](CO)[C@@H]2Cn3c(ccc(-c4ccccc4)c3=O)[C@H]1N2CC1CC1 the results were C2C12 statin inactive, SIRT5 block inactive, DENV2 CPE inactive and S100A4 inh HTS inactive.
`CC(=O)OC(C)(C)/C=C/C(=O)C(C)(O)C1[C@H](O)C[C@@]2(C)C3CC=C4C(CC[C@@H](O)C4(C)C)[C@]3(CO)C(=O)C[C@]12C` (stereo not given in full) gave C2C12 statin inactive, SIRT5 block inactive, DENV2 CPE inactive and S100A4 inh HTS inactive.
O=C(Cc1cccnc1)N1CCCCN2[C@@H](CO)[C@@H](c3ccc(/C=C/c4ccccc4)cc3)[C@@H]2C1 was read as SIRT5 block inactive, PGC1a acetyl inh inactive, DENV2 CPE inactive and S100A4 inh HTS inactive.
